{
  "source": "paper PMC5919120",
  "about": "(Journal of immunology (Baltimore, Md. : 1950), 2018)",
  "test_system": "HCMEC/D3 cells",
  "assay": "Cellular binding assay by flow cytometry",
  "assay_type": "cell-based, human",
  "settings": "p<0.001, n=3",
  "in_short": "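HCMEC/D3 cells grown at 37°C in 5% CO2 to 70% confluence, detached, and pre-treated with heparanase I (10 U/ml) and III (2 U/ml) for 1.5 h at 37°C. Cells were then incubated 1 h on ice in 1% BSA/PBS with Atto 425-labelled CXCL8 or FITC-labelled peptide (5 µg/ml). Cells were washed twice (500 x g, 5 min) and signal read by flow cytometry; mean ± SE, n=3.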",
  "data": [
    {"substance": "CXCL8: recombinant human CXCL8, labelled with Atto 425 for binding assays", "values": [
      {"measurement": "binding to HCMEC/D3 cells pre-treated with heparanase I&III", "result": "significantly reduced"}
    ]}
  ]
}
